This note sets out measurements from paper PMC3911823 (The FEBS journal, 2011).

One series has as its target T1, P450 2B4 H172A (Oryctolagus cuniculus, UniProt P00178, H172A).
T1 sequence (P00178 with tags, fused parts or gaps H172A limits assumed): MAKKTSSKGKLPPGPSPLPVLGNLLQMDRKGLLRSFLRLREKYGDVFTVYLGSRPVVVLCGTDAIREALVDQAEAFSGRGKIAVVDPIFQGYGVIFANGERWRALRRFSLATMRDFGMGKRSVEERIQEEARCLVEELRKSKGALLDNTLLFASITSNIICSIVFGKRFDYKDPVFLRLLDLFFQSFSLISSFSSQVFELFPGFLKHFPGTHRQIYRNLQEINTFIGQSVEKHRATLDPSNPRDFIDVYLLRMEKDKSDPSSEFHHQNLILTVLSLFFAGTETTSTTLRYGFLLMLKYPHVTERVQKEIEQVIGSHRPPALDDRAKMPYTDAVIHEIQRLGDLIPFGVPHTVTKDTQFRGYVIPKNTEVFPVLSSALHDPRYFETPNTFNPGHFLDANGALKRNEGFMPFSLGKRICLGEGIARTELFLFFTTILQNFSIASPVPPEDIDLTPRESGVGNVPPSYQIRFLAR
The series is classed as biochemical, rabbit (Oryctolagus cuniculus).

In the next series the target is T2, P450 2B4 H172Q (Oryctolagus cuniculus, UniProt P00178, H172Q).
T2 sequence (P00178 with tags, fused parts or gaps H172Q limits assumed): T1 sequence (P00178 with tags, fused parts or gaps H172A limits assumed) with A153Q
In kind it is biochemical, rabbit (Oryctolagus cuniculus).

Another series concerns the target T3, P450 2B4 wild type (Oryctolagus cuniculus, UniProt P00178).
T3 sequence (P00178 with tags, fused parts or gaps limits assumed): T1 sequence (P00178 with tags, fused parts or gaps H172A limits assumed) with A153H
The experiment in a line: Inhibition of 7-EFC O-deethylation by imidazole inhibitors. The series is classed as biochemical, rabbit (Oryctolagus cuniculus).

Series [1] deals with T4, P450 2B4 L437A (Oryctolagus cuniculus, UniProt P00178, L437A).
T4 sequence (P00178 with tags, fused parts or gaps L437A limits assumed): T1 sequence (P00178 with tags, fused parts or gaps H172A limits assumed) with A153H, L418A
The description is as above. In kind it is biochemical, rabbit (Oryctolagus cuniculus).

The next series addresses T5, P450 2B4 E474Q (Oryctolagus cuniculus, UniProt P00178, E474Q).
T5 sequence (P00178 with tags, fused parts or gaps E474Q limits assumed): T1 sequence (P00178 with tags, fused parts or gaps H172A limits assumed) with A153H, E455Q
The description is as above. The series is classed as biochemical, rabbit (Oryctolagus cuniculus).

Series [2] has as its target T4, P450 2B4 L437A. The experiment in a line: Spectral binding titration of imidazole ligands. On the set-up: species or system rabbit (Oryctolagus cuniculus). The following applies: 2B4 L437A versus wild type. Summed up: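 Protein was the His-tagged 2B4dH construct (single mutants or wild type), expressed in TOPP3 cells and Ni-NTA purified. Spectra 350–700 nm recorded after serial 5 μl additions of 100 μM 4-CPI or bifonazole. Ks came from a tight-binding equation fit, and the 4-CPI/bifonazole Ks ratio was calculated.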

One may read the kcat as the maximal rate divided by the concentration of active sites. The term IC50 denotes the point on the concentration scale where inhibition reaches its midpoint. A high value points to weaker potency in that assay.

Molecules are shown by their SMILES. Changes are numbered by the printed parent chain.

As for `O=c1ccc2nc3ccc(OCc4ccccc4)cc3oc-2c1` [7-BR, 7-benzyloxyresorufin], the “decrease (change) in kcat versus wild type” value at P450 2B4 H172A is listed as ~ 19 fold; on P450 2B4 H172Q, ~ 15 fold. In addition, the kcat came out at 0.0067 ± 0.0017 s⁻¹ at P450 2B4 H172A and 0.0083 ± 0.0017 s⁻¹ on P450 2B4 H172Q. Moreover, the kcat/S50 at P450 2B4 H172A is 0.08; on P450 2B4 H172Q, 0.06. Besides, the S50 at P450 2B4 H172A (Hill equation) came out at 5.0 ± 0.8 µM; on P450 2B4 H172Q (Hill equation), 8.2 ± 1.0 µM.

As to `Clc1ccc(-c2c[nH]cn2)cc1` [4-CPI, 4-(4-chlorophenyl)imidazole], the IC50 against P450 2B4 wild type came out at 40 nM; at P450 2B4 L437A [1], 970 nM; on P450 2B4 E474Q, 500 nM. The “Ratio 4-CPI IC50/Bifonazole IC50” value is on record as 0.04 at P450 2B4 wild type (2B4 WT, 50 μM 7-EFC as substrate); 3.88 at P450 2B4 L437A [1] (2B4 L437A, 50 μM 7-EFC as substrate); 0.62 at P450 2B4 E474Q (2B4 E474Q, 50 μM 7-EFC as substrate). In addition, the “Ks (spectral dissociation constant) higher than wild type” value at P450 2B4 L437A [2] is reported as ~ 50 times. For the same compound, the “change in the ratio of 4-CPI Ks to bifonazole Ks” value at P450 2B4 L437A [2] is listed as “greater than 9 fold”.
